Measurements: ChEMBL document CHEMBL1671709, “Small-molecule screening using a whole-cell viral replication reporter gene assay identifies 2-{[2-(benzoylamino)benzoyl]amino}-benzoic acid as a novel antiadenoviral compound” (Antimicrob Agents Chemother, 2010)
Calls of active or inactive are those of the source. The rule behind the calls is not given here.

How the values were obtained:
[1] = system: A549; assay: Cytotoxicity against human A549 cells assessed as dead cells at 15 uM after 24 hrs using PI by FACS analysis; assay type: cell-based; conditions: a549, 24 h
How it was run: (§1)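 A549 cells (2×10^5) seeded the day before in DMEM with 1% FBS; K562 cells (200,000) in RPMI 1640 with 5% FBS added just before compound. Compound at 5 and 15 µM, DMSO <1%, 24 h at 37 °C, 5% CO2. Cells washed, resuspended in PBS with 1 µg propidium iodide; dead cells counted by flow cytometry. Two independent duplicate experiments.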

[2] = system: Human adenovirus 5; assay: Antiviral activity against Human adenovirus type 5 infected in human A549 cells assessed as inhibition of viral replication by QPCR after 24 hrs; assay type: functional, organism-based; conditions: Human mastadenovirus C, A549, 24 h
How it was run: (§2)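 A549 cells (~10^5/well) seeded the day before; compound (0.5–15 µM) and 1 pg Ad virions per cell added together in DMEM with 1% FBS, final DMSO <1%. After 24 h at 37 °C, 5% CO2, cells harvested and DNA extracted. Viral genomes quantified by real-time PCR against Ad5 DNA standard curves, normalized to cellular RNase P. EC50 taken as 50% inhibition of replication; three independent duplicate experiments.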

[3] = Antiviral activity against Human adenovirus type 11p slobitski infected in A549 cells assessed as inhibition of DNA replication by QPCR assay; assay type: functional, cell-based, Human adenovirus 11p; conditions: Human mastadenovirus B
How it was run: (§3)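 A549 cells (about 10^5/well) were seeded the day before. Compound (0.5–15 µM, DMSO <1%) and 1 pg virions/cell were added together in DMEM with 1% FBS and held 24 h at 37°C. DNA was then extracted and viral genomes counted by TaqMan QPCR (AdDF probe, Ad5 or Ad11 DNA standards 5–5×10^5 copies), normalized to RNase P. EC50 is the 50% replication inhibition point, from at least two independent duplicate experiments.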

[4] = Selectivity index, ratio of CC50 for human A549 cells to EC50 for Human adenovirus type 11p; assay type: toxicity, cell-based; conditions: read-out: Selectivity Index
How it was run: (§4)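 About 50,000 A549 cells seeded the day before; compound titrated in DMEM with 1% FBS for 24 h. XTT then added and incubated 2 h at 37 °C, with absorbance read at 450 nm. CC50 is the concentration leaving 50% of cells viable. Selectivity index is CC50 divided by the QPCR EC50 for each virus. Three independent duplicate experiments.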

[5] = system: Human adenovirus 5; assay: Antiviral activity against Human adenovirus type 5 infected in human A549 cells assessed as inhibition of viral replication by QPCR at 15 uM after 24 hrs; assay type: functional, organism-based; how it was run: as §2
[6] = Selectivity index, ratio of CC50 for human A549 cells to EC50 for Human adenovirus type 5; assay type: toxicity, cell-based; conditions: read-out: Selectivity Index; how it was run: as §4
[7] = Antiviral activity against Human adenovirus type 41 Tak infected in A549 cells assessed as inhibition of DNA replication by QPCR assay; assay type: functional, cell-based, Human adenovirus 41; conditions: Human mastadenovirus F; how it was run: as §3
[8] = system: A549; assay: Antiviral activity against Human adenovirus type 11p slobitski infected in human A549 cells assessed as inhibition of hexon protein expression after 24 hrs using propidium iodide by FACS analysis; assay type: functional, cell-based; conditions: Human adenovirus 11p, in the assay text read “using anti-hexon monoclonal antibody” for “using propidium iodide”
How it was run: (§5)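 A549 cells (~2×10^5) seeded the day before. Compound (5 and 15 µM) added together with virus, 1 pg Ad5 or 0.5 pg Ad11p virions per cell, in DMEM with 1% FBS, DMSO <1%. After 24 h at 37 °C cells fixed in 2% paraformaldehyde and permeabilized with saponin. Stained with anti-hexon mouse monoclonal then Alexa Fluor 488 anti-mouse; read by flow cytometry. Two independent duplicate experiments.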

[9] = system: Human adenovirus 5; assay: Antiviral activity against Human adenovirus type 5 F2853-5b infected in A549 cells assessed as inhibition of DNA replication by QPCR assay; assay type: functional, organism-based; conditions: Human mastadenovirus C; how it was run: as §3
[10] = system: Human adenovirus 5; assay: Inhibition of [35S]-labeled Human adenovirus type 5 F2853-5b binding to human A549 cells at 15 uM; assay type: functional, organism-based
How it was run: (§6)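 A549 cells detached with 0.05% EDTA, allowed to recover 1 h, then suspended in PBS with 1% FBS and 0.01% NaN3 (200,000/well) on ice. Compound at 5 and 15 µM final, DMSO <1%, plus 5 pg 35S-labeled Ad5 or Ad11p virions per cell, rocked 1 h on ice. Cells washed three times; bound radioactivity counted by liquid scintillation. Three independent duplicate experiments.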

[11] = Cytotoxicity against human A549 cells by XTT assay; assay type: cell-based; how it was run: as §4
[12] = system: A549; assay: Antiviral activity against Human adenovirus type 11p in human A549 cells harboring green fluorescent protein-expressing RCAd11pGFP vector assessed as inhibition of RCAd11pGFP genome expression; assay type: functional, cell-based; conditions: Human adenovirus 11p
[13] = system: K562; assay: Cytotoxicity against human K562 cells assessed as dead cells at 15 uM after 24 hrs using PI by FACS analysis; assay type: cell-based; conditions: k562, 24 h; how it was run: as §1
[14] = Antiviral activity against Human adenovirus type 11p infected in human A549 cells assessed as inhibition of viral replication by QPCR after 24 hrs; assay type: functional, cell-based, Human adenovirus 11p; conditions: Human mastadenovirus B, A549, 24 h; how it was run: as §2
[15] = Cytotoxicity against human Fibroblast cells assessed as dead cells at 15 uM after 24 hrs using PI by FACS analysis; assay type: cell-based
[16] = Antiviral activity against Human adenovirus type 11p in human K562 cells harboring green fluorescent protein-expressing RCAd11pGFP vector assessed as inhibition of RCAd11pGFP genome expression at 50 uM relative to untreated control; assay type: functional, Human adenovirus 11p; conditions: Human mastadenovirus B
How it was run: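 Single-point screen done once in K562 cells (50,000/well) in phenol-red-free RPMI with 5% FBS, with RCAd11pGFP at 1 pg/cell. Compound was at 50 µM final, from a 5 mM DMSO stock. Each plate held six DMSO-only uninfected wells and six infected DMSO wells. After 24 h at 37°C in 5% CO2, GFP fluorescence was read at 485 nm, then MTT viability.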

[17] = Cytotoxicity against human K562 cells assessed as viable cells after 24 hrs by MTT assay; assay type: cell-based; conditions: read-out: Activity
How it was run: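 K562 cells (50,000/well) in phenol-red-free RPMI with 5% FBS, compound at 50 µM final (serial 25–0.78 µM in triplicate for dose-response), 24 h at 37 °C, 5% CO2, after the GFP fluorescence read. MTT added for 2 h, formazan dissolved in acidic isopropanol/Triton X-100, absorbance at 570 nm.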

[18] = system: A549; assay: Inhibition of [35S]-labeled Human adenovirus type 11p slobitski binding to human A549 cells at 15 uM; assay type: functional, cell-based; conditions: Human adenovirus 11p; how it was run: as §6
[19] = system: Human adenovirus 5; assay: Antiviral activity against Human adenovirus type 5 F2853-5b infected in human A549 cells assessed as inhibition of hexon protein expression after 24 hrs using propidium iodide by FACS analysis; assay type: functional, organism-based; conditions: in the assay text read “using anti-hexon monoclonal antibody” for “using propidium iodide”; how it was run: as §5
[20] = system: Human adenovirus 5; assay: Antiviral activity against Human adenovirus type 5 infected in human A549 cells assessed as inhibition of viral replication by QPCR at 5 uM after 24 hrs; assay type: functional, organism-based; how it was run: as §2
[21] = Antiviral activity against Human adenovirus type 11p in human K562 cells harboring green fluorescent protein-expressing RCAd11pGFP vector assessed as inhibition of RCAd11pGFP genome expression; assay type: functional, cell-based, Human adenovirus 11p; conditions: Human mastadenovirus B
How it was run: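 K562 cells (50,000/well) in phenol-red-free RPMI with 5% FBS, infected with RCAd11pGFP at 1 pg/cell. The 5 mM DMSO stock was diluted 1:1 serially from 25 to 0.78 µM, with final DMSO <1%, run in triplicate.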

[22] = Antiviral activity against Human adenovirus type 31 1315/63 infected in A549 cells assessed as inhibition of DNA replication by QPCR assay; assay type: functional, cell-based, Human adenovirus 31; conditions: Human mastadenovirus A, 1315/63, A549; how it was run: as §3
[23] = system: Human adenovirus D37; assay: Antiviral activity against Human adenovirus type 37 1477 infected in A549 cells assessed as inhibition of DNA replication by QPCR assay; assay type: functional, organism-based; conditions: Human mastadenovirus D, 1477, A549; how it was run: as §3
[24] = Antiviral activity against Human adenovirus type 4 RI-67 infected in A549 cells assessed as inhibition of DNA replication by QPCR assay; assay type: functional, cell-based, Human adenovirus 4; conditions: Human mastadenovirus E, RI-67, A549; how it was run: as §3

SMILES: O=C(Nc1ccccc1C(=O)Nc1ccccc1C(=O)O)c1ccccc1
- Activity [1]: < 2%
- EC50 [2]: 3.7 µM
- EC50 [3]: 2.9 µM
- selectivity ratio [4]: 68
- inhibition [5]: Active
- selectivity ratio [6]: 54
- EC50 [7]: 2.4 µM
- inhibition [8]: Dose-dependent effect
- EC50 [9]: 3.7 µM
- inhibition [10]: inactive
- CC50 [11]: 199 µM
- inhibition [12]: Active
- Activity [13]: < 2%
- EC50 [14]: 2.9 µM
- Activity [15]: < 2%
- inhibition at 50 µM [16]: 100%
- viability at 24 h [17]: 100%
- inhibition [18]: inactive
- inhibition [19]: Dose-dependent effect
- inhibition [20]: Active
- EC50 [21]: 28.6 µM
- EC50 [22]: 3.9 µM
- EC50 [23]: 4.7 µM
- EC50 [24]: 3.6 µM

SMILES: O=C(Nc1ccccc1C(=O)Nc1ccccc1C(=O)Nc1ccccc1C(=O)O)c1ccccc1
- inhibition [5]: inactive
- inhibition [20]: inactive

SMILES: O=C(Nc1ccccc1C(=O)O)c1ccccc1
- inhibition [5]: inactive
- inhibition [20]: inactive

SMILES: Nc1ccn(C[C@@H](CO)OCP(=O)(O)O)c(=O)n1 [CIDOFOVIR]
- EC50 [3]: 16.5 µM
- EC50 [9]: 19.9 µM
